# Compound activity: PubChem, several laboratories
# In the library only some 3.8% were active in any assay of this set; here they are far more common.
# sdo1 growth: growth rescue of sdo1-depleted yeast, primary screen, S. cerevisiae, bone marrow failure model. z-score at 10 µM. S. cerevisiae sdo1-depleted JHY4D growth rescue, OD600 30 h; hits give high values; pdr5 snq2 efflux-pump mutant strain. actives 0.21% (n = 140,000);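 active = z-score above 3 at both the 24 hr and the 30 hr optical density reads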;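 note: z-score against mean and SD of all compound wells on the same plate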
# RAM network inh: inhibitors of the yeast RAM network, primary screen, dse1pr::URA3 reporter, 5-FOA selection; inhibition, % at 50 µM; actives 1.8% (n = 190,000); AID 868, 2007; S. cerevisiae dse1pr::URA3 reporter, 5-FOA growth OD615, 2 d; analog-sensitive cbk1-as2 kinase mutant strain;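 active = inhibition above a set limit, 3 SD over mean compound inhibition, cut at about 8.4% in these data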;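 note: 0% = DMSO-only wells with no growth and 100% = 10 µM 1-NA-PP1 full growth; inhibition rescues growth on 5-FOA so higher OD means more RAM inhibition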
# BB579 growth dn: growth inhibitors of yeast BB579 in restrictive medium, primary screen, yeast lifespan-shortening project, S. cerevisiae | OD615, 48 h | inhibition, % at 10 µM | actives 0.51% (n = 140,000) | AID 804, 2007;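 active = inhibition above a set limit, 3 SD over the mean compound inhibition, cut at about 44% in these data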
#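 System: DeaD yeast strain BB579; buffer or medium: CSMM-D dextrose restrictive medium; technique: OD at 615 nm; schedule: 4 h cell preincubation, 48 h compound exposure, 30 °C humidified; doses: single 10 µM dose; controls: amphotericin B 10 µg/mL, positive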
# Measles CPE: compounds protecting cells from measles virus cytopathic effect, primary screen, measles RdRp inhibitor project, single point, MLSMR library, absorbance. AID 841, 2007. actives 1.5% (n = 140,000). Measles virus-infected cells, CPE protection. protection (pct of control), % at 4 µM; in the data active = protection mostly above about 24%, no sharp cut-off; inactive = mostly below about 26%
# Yeast life ext: compounds extending yeast replicative lifespan, primary screen, S. cerevisiae, OD615 | S. cerevisiae growth with nicotinamide; deaD strain in restrictive glucose medium | actives 0.68% (n = 130,000) | inhibition of the nicotinamide effect, % at 10 µM;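 active = inhibition above a set limit, placed 3 SD over the median of all compounds, cut at about 26% in these data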;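 note: 0% = nicotinamide-treated wells and 100% = cells grown without nicotinamide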
#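 Material: Modified budding yeast, DeaD strain | Medium: Restrictive glucose medium | Probe or stimulus: 1.5 mM nicotinamide | Dosing: Single dose 10 µM compound, 0.25% DMSO | Times: 48 h at 30 °C | Technique: OD615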
# The depositor's hits bear a star; / = no result given; + = active, no number.
SMILES,sdo1 growth,RAM network inh,BB579 growth dn,Measles CPE,Yeast life ext
COc1ccc(S(=O)(=O)/N=C2/C=CC(=O)C(C)=C2C)cc1,-0.65,1,-46,5,-5
N=c1n(CCN2CCOCC2)c2ccccc2n1CC(=O)c1ccc(Cl)c(Cl)c1,-2.1,0,95*,3,-28
CCOC(=O)C1C(=O)NC(SCC(=O)OC)=C(C#N)C1c1ccccc1OCC (centres undefined),-0.06,1,-30,11,-3
Cc1cc([N+](=O)[O-])nn1CCCC(=O)Nc1ccc(Cl)cc1Cl,/,3,/,/,/
COc1ccc(NC(=O)C2CCN(S(=O)(=O)c3ccc(Br)s3)CC2)cc1OC,-0.9,10*,-44,3,17
COc1ccc(C2C3=C(CC(C)(C)CC3=O)Nc3c2c(=O)[nH]c(=O)n3Cc2ccccc2)cc1 (centres undefined),-0.02,9.5*,-12,9,3
Cc1ccc(NC(=O)Cn2cc(S(=O)(=O)c3ccc(F)cc3)c(=O)c3cc(F)ccc32)cc1,-0.15,8.5*,-24,8,2
Clc1ccc(-c2nnc3sc(Cc4cccs4)nn23)c(Cl)c1,-0.94,3,3,68*,-10
Oc1ccccc1NCC(O)Cn1ccc2ccccc21 (centres undefined),-1.1,0,50*,14,5
COc1ccc(C2CC23N=C(c2ccccc2)OC3=O)cc1 (centres undefined),-0.57,0,-14,43*,45*
Cc1ccccc1OCC(=O)N(Cc1nc(-c2ccccc2)no1)C(C)C,-0.53,6,-39,4,-9
Cc1c(C(=O)N2c3ccccc3Sc3ccccc32)cccc1[N+](=O)[O-],-1.1,3,-22,18,-2
Cc1ccc(C)c(SCC(=O)Nc2cccnc2Cl)c1,/,3,/,/,/
Cc1cc(C(=O)COC(=O)C2=NNC(=O)CC2)c(C)n1-c1ccccc1,0.08,1,-39,8,11
CC(C)c1ccccc1OCC(=O)NCC(c1cccs1)N1CCOCC1 (centres undefined),-0.28,1,-29,29*,-3
CCc1cccc2sc(NC(=O)c3ccc(N4C(=O)CCC4=O)cc3)nc12,-0.72,3,-20,1,2
C/C=C/C(=O)OCC(=O)Nc1nc2ccc(C)cc2s1,0.06,5,-19,5,49*
CC(C)CC(=O)Nc1ccc(C(=O)NNC(=S)NC(=O)C2CCCCC2)cc1,1.5,8.4*,-9,5,0
CCCCNC(=O)c1c(N)n(/N=C/c2ccccn2)c2nc3ccccc3nc12,-0.6,0,-64,14,-6
Cn1c(NNC(=O)C2CCCCC2)cc(=O)n(C)c1=O,/,1,/,/,/
CCOC(=O)Nc1nnc(-c2ccc(OC)c(OC)c2)s1,0.04,2,1,6,-24
O=C(O)c1n[nH]c2c1CCCC2,1.3,1,-8,14,-3
Cc1ccc(Nc2nc(CSc3nnc(-c4cccs4)o3)cs2)cc1,0.12,5,-30,12,-4
CC(C)CN(C(=O)COC(=O)c1cc2c(s1)CCC2)C1CCS(=O)(=O)C1 (centres undefined),0.45,1,-73,12,17
CC1=CC(=O)c2ccccc2C1=O,1.2,0,68*,16,12
SMILES,sdo1 growth,RAM network inh,BB579 growth dn,Measles CPE,Yeast life ext
CCCCn1c(NC(=O)c2ccccc2Cl)c(C#N)c2nc3ccccc3nc21,-0.98,4,-9,6,-11
CCc1cc(C(=O)OC)c(NC(=O)C2CC(=O)NN2Cc2ccccc2)s1 (centres undefined),-0.11,1,-26,23*,-15
Nc1cc(N2CCCCC2)c(Cl)cc1[N+](=O)[O-],-0.66,-2,-4,11,-16
CC(C)c1ccc(C2=C(O)c3ccccc3C(=O)C2=O)cc1,-1,1,5,7,46*
O=C(CNC(=O)c1cccs1)NCC(=O)OCc1cccc(Cl)c1,-0.05,3,-44,+,-6
CC(=O)/C(=N\Nc1ccc(C)cc1)N1CCOCC1,-0.88,-2,92*,3,-13
CC1=C/C(=N\OS(=O)(=O)c2ccccc2)C(C)=CC1=O,-3,-1,100*,12,-19
Cc1ccc2cc(CN(Cc3cccs3)Cc3nnnn3CC3CCCO3)c(=O)[nH]c2c1 (centres undefined),0.1,0,-32,31*,2
Cc1nn(-c2ccccc2)c2sc(C(=O)O)cc12,0.16,0,50*,29,-26
CCN(CC)c1nc2c(s1)C(=O)CC(C)(C)C2,0.11,-1,-44,16,-3
O=C(CNS(=O)(=O)c1ccccc1)OCC(=O)c1ccc(OC(=O)c2ccccc2)cc1,1,4,3,7,-3
COc1ccc(NC(=O)c2sccc2C)cn1,/,1,/,/,/
O=C(CSc1nnc(-c2ccccc2)n1Cc1ccco1)Nc1ccc2c(c1)OCCO2,-0.34,6,-25,15,-23
CCOc1cc(S(=O)(=O)Nc2ccccc2CC)ccc1Cl,-1.9,5,-52,23,13
Cc1ccc(C(C(=O)NC2CCCCC2)N2CCN(C(=O)c3ccco3)CC2)cc1 (centres undefined),-1.2,2,1,3,-7
CCCCCCCOc1ccc(-c2ccc(C#N)cn2)cc1,-0.12,10*,-12,3,-2
O=C(c1ccco1)N1CCN(c2ncnc3c2nnn3Cc2ccccc2Cl)CC1,-0.74,-1,-28,5,/
CSc1ccc(/C=C(\C(=O)O)c2ccc(S(=O)(=O)N3CCCCC3)s2)cc1,0.7,10*,-30,6,5
COc1ccc(-c2cc3nc(C)cc(N4CC(C)CC(C)C4)n3n2)cc1 (centres undefined),-2,1,71*,6,/
C=CCSc1nc2sc3c(c2c(=O)n1CC)CCc1ccccc1-3,-1.1,9.2*,-30,3,-3
C[C@@H](C(=O)Nc1ccc2ccccc2c1)[C@H]1C[C@]1(C)[C@H](NC(=O)OCc1ccccc1)c1ccccc1,-0.21,3,1,38*,7
CCCCOc1ccc(-c2cnc3ccccc3n2)cc1,-0.14,3,-34,8,-2
CCOc1ccc(C(=O)NCC(C)CN(C)C)cc1OCC (centres undefined),0.42,0,-31,31*,-15
O=C(Oc1ccc2ccccc2c1Br)N1CCCCCC1,-0.36,1,-52,47*,-15
O=C(ONC1=NCCCCC1)c1ccc(Cl)cc1,-2.7,-1,98*,3,-20
Cc1nn(CCC(=O)NNC(=S)NCC(C)C)c(C)c1Br,0.66,1,-11,33*,-3
COC(=O)c1sc(-c2ccccc2)cc1NC(=O)c1ccc(OC)cc1,-0.29,8.7*,-28,2,-3
CSCCC(NC(=O)c1ccc(Cl)cc1)C(=O)OCC(=O)Nc1cc(Cl)ccc1C (centres undefined),-0.6,10*,3,27,-2
C/C(=N\NS(=O)(=O)c1ccc(C)cc1)c1ccc(C)s1,-1.3,0,0,30,-19
